The record followed here is ChEMBL document CHEMBL1154198, “Chemical genetics of Plasmodium falciparum” (Nature, 2010).

Usually EC50 stands for the concentration needed to bring the measured effect to its halfway point.

Series [1] can be described thus: ST_JUDE: Cytotoxicity using luciferase to measure ATP as an indicator of the viability of human epithelial embryonic kidney cells (HEK293). It counts as toxicity, cell-based.
Series [2] has as its system Plasmodium falciparum. Kind of series: ST_JUDE: Cytotoxicity against Plasmodium falciparum 3D7. It counts as functional, organism-based. The method in brief: (§1)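 Asexual P. falciparum grown in human erythrocytes, exposed to compounds for 72 h, and growth read as the DNA quantity in treated versus control cultures. Dose-response run at 12 concentrations from 10 μM to 5 nM.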

The subject of series [3] is Leishmania major. Kind of series: ST_JUDE: Cytotoxicity using Alamar Blue to measure viability of Leishmania major. It is filed as functional, organism-based. In short, it runs like this:
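L. major promastigotes; drug susceptibility read with Alamar Blue.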
For orientation: Alamar Blue is a resazurin reagent that responds to reducing activity.

For series [4], the system named is Plasmodium falciparum. Kind of series: ST_JUDE: Cytotoxicity against Plasmodium falciparum K1. It counts as functional, organism-based. In short, it runs like this: as §1
In series [5] the test system is Plasmodium falciparum. The series can be described thus: ST_JUDE: Cytotoxicity against Plasmodium falciparum Dd2. It is filed as functional, organism-based.
Series [6] in a line: ST_JUDE: Cytotoxicity using luciferase to measure ATP as an indicator of the viability of human foreskin fibroblast cells (BJ). It is filed as toxicity, cell-based.
The test system of series [7] is Plasmodium falciparum. Kind of series: ST_JUDE: Plasmodium falciparum 3D7 EC50 (uM) as measured by SYBR green dye. It counts as functional, organism-based.
For series [8], the system named is Plasmodium falciparum. Kind of series: ST_JUDE: Cytotoxicity against Plasmodium falciparum SB-A6. It counts as functional, organism-based.
The subject of series [9] is Plasmodium falciparum. The series can be described thus: ST_JUDE: Cytotoxicity against Plasmodium falciparum V1/S. It is filed as functional, organism-based.
Series [10] in a line: ST_JUDE: Cytotoxicity using luciferase to measure ATP as an indicator of the viability of human epithelial hepatocellular carcinoma cells (HepG2). It is filed as toxicity, cell-based.
The subject of series [11] is Plasmodium falciparum. The series can be described thus: ST_JUDE: Cytotoxicity against Plasmodium falciparum W2. It is filed as functional, organism-based.
The subject of series [12] is Toxoplasma gondii. The series can be described thus: ST_JUDE: Growth inhibition of to Toxoplasma gondii, in human U-2OS cells, as measured by luciferase. As to conditions: RH, U2OS. It counts as functional, organism-based. The method in brief: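 T. gondii parasites engineered to express luciferase; drug sensitivity read by luminescence.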
The subject of series [13] is Plasmodium falciparum. Kind of series: ST_JUDE: Cytotoxicity against Plasmodium falciparum D10 transfected with yeast DHOD. It is filed as functional, organism-based.
Series [14] in a line: ST_JUDE: Cytotoxicity using luciferase to measure ATP as an indicator of the viability of human Burkitt''s lymphoma lymphoblast cells (Raji). It counts as toxicity, cell-based.
Series [15] relates to Trypanosoma brucei. The series can be described thus: ST_JUDE: Cytotoxicity using luciferase to measure ATP as an indicator of the viability of Trypanosoma brucei. It counts as functional, organism-based.
Series [16] has as its system Plasmodium falciparum. The series can be described thus: ST_JUDE: Plasmodium falciparum K1 EC50 (uM) as measured by SYBR green dye. It is filed as functional, organism-based.

Turning to `Clc1ccc(Nc2nc(NCc3ccco3)c3ccccc3n2)cc1`, the concentration for a half-maximal effect (EC50) in [1] was 31.2 µM; in series [2] it was 1260 nM; in [3], 0.0006 µM; in [4], 1830 nM; in series [5], 818 nM; in [6] it was above 46.4 µM. The concentration for a half-maximal effect (EC50) in series [7] was 797 nM; in series [8], 388 nM; in series [9], above 11900 nM; in series [10] it was 24 µM; in series [11], above 11900 nM; in series [12], above 25.4 µM. For the same compound, the EC50 is 1150 nM in [13], above 46.4 µM in [14], 9.21 µM in series [15] and 1710 nM in series [16].

As for `COc1ccccc1/N=C1\C=C(NS(=O)(=O)c2ccc(C(C)C)cc2)c2ccccc2C1=O`, the concentration for a half-maximal effect (EC50) in series [1] is above 34.5 µM; in series [2], 450 nM; in [3], above 14.8 µM; in series [4], 290 nM; in [5], 627 nM; in [6] it was above 34.5 µM. In addition, the EC50 in series [7] was 598 nM; in series [8] it was 190 nM; in series [9] it was 280 nM; in series [10] it was above 34.5 µM; in [11], above 8870 nM; in series [12], above 18.9 µM. In addition, the EC50 in [13] was 343 nM; in [14], above 34.5 µM; in series [15], 1.79 µM; in series [16], 132 nM.

For the compound `COc1ccc(C2CC3=NC(C)=C(C(=O)OC(C)C)C(c4ccccc4OC)C3=C(O)C2)cc1OC` (stereo not drawn), the EC50 was above 44.8 µM in series [1]; 711 nM in series [2]; above 19.2 µM in [3]; 396 nM in [4]; 812 nM in series [5]; above 44.8 µM in series [6]. Further, the EC50 in [7] is 1390 nM; in [8], 367 nM; in series [9], 434 nM; in series [10], above 44.8 µM; in series [11], 240 nM; in series [12] it was 11.4 µM. The EC50 in [13] is 637 nM; in series [14], above 44.8 µM; in series [15], 16.4 µM; in [16], 997 nM.

For `C/C=C/c1n(C)c2ccccc2[n+]1C`, the EC50 in [1] is above 40.2 µM; in [2], 916 nM; in [3], above 17.2 µM; in [4] it was 993 nM; in series [5] it was 1630 nM; in [6], above 40.2 µM. Further, the concentration giving a half-maximal response (EC50) in [7] was 1500 nM; in [8], 1070 nM; in [9], 1390 nM; in series [10], above 40.2 µM; in [11], 1900 nM; in series [12] it was above 22 µM. Also, the EC50 in [13] is 701 nM; in series [14], above 40.2 µM; in series [15], above 38.6 µM; in series [16] it was 1380 nM.

For `COc1ccc(C2CC(=O)NC3=C2C(=O)CC(c2ccc(F)cc2)C3)cc1OC` (stereo not drawn), the concentration giving a half-maximal response (EC50) is above 41.4 µM in [1]; 1440 nM in [2]; above 17.7 µM in series [3]; 1190 nM in series [4]; 1130 nM in series [5]; above 41.4 µM in series [6]. Moreover, the EC50 in [7] is 661 nM; in series [8], 2090 nM; in series [9], 1990 nM; in [10] it was above 41.4 µM; in [11], 1490 nM; in series [12] it was above 22.7 µM. For the same compound, the EC50 in series [13] was 1850 nM; in [14], above 41.4 µM; in [15] it was above 39.7 µM; in series [16] it was 1070 nM.

In the case of `CC[n+]1ccccc1C=Cc1ccc(N(C)C)cc1`, the concentration for a half-maximal effect (EC50) is above 45.3 µM in series [1]; 1080 nM in [2]; above 19.4 µM in series [3]; 1140 nM in [4]; 1820 nM in series [5]; above 45.3 µM in series [6]. For the same compound, the EC50 in series [7] is above 15000 nM; in series [8] it was 1920 nM; in [9] it was 1980 nM; in series [10], above 45.3 µM; in series [11] it was above 11600 nM; in [12], above 24.8 µM. Moreover, the half-maximal effective concentration (EC50) in series [13] was determined as 1470 nM; in series [14], 3.86 µM; in series [15], 14.3 µM; in [16], 704 nM.

For the compound `Fc1ccc(Nc2nc(NCc3ccco3)c3ccccc3n2)cc1`, the half-maximal effective concentration (EC50) came to 20 µM in series [1]; 581 nM in series [2]; 0.0029 µM in series [3]; 1120 nM in series [4]; 489 nM in [5]; 20.1 µM in [6]. Also, the concentration giving a half-maximal response (EC50) was determined as 673 nM in [7]; 357 nM in series [8]; 1910 nM in series [9]; 8.25 µM in series [10]; 354 nM in series [11]; 13.6 µM in series [12]. Besides, the EC50 in series [13] is 1200 nM; in [14], 14.9 µM; in series [15], 12.2 µM; in series [16], above 15000 nM.

As to `CCCO/C(O)=C1\C(C)=NC2=C(C(=O)CC(c3ccc(OC)c(OC)c3)C2)C1c1ccc(F)cc1` (stereo not drawn), the half-maximal effective concentration (EC50) in [1] was above 36.3 µM; in series [2] it was 96.4 nM; in series [3], above 15.6 µM; in series [4], 121 nM; in [5] it was 95.2 nM; in series [6] it was above 36.3 µM. In addition, the 50% effective concentration (EC50) in series [7] is 61.3 nM; in series [8], 60.3 nM; in series [9] it was 155 nM; in series [10] it was above 36.3 µM; in series [11], 56.6 nM; in series [12] it was above 19.9 µM. Moreover, the concentration giving a half-maximal response (EC50) in series [13] is 58 nM; in series [14] it was above 36.3 µM; in series [15], 5.92 µM; in series [16], 24 nM.

Take `OC(CNC1CCCCC1)Cn1c2ccc(Cl)cc2c2cc(Cl)ccc21` (stereo not drawn): the EC50 is above 38.8 µM in [1]; 1390 nM in series [2]; above 16.6 µM in series [3]; 348 nM in series [4]; 132 nM in [5]; above 38.8 µM in series [6]. For the same compound, the concentration for a half-maximal effect (EC50) is 388 nM in series [7]; 1050 nM in series [8]; 974 nM in series [9]; 17.2 µM in series [10]; 177 nM in series [11]; above 21.3 µM in series [12]. For the same compound, the EC50 was 916 nM in series [13], above 38.8 µM in [14], 1.97 µM in [15] and 172 nM in [16].

As for `CC(C)CN1C(=O)c2ccccc2C(C(=O)Nc2cccc(C#N)c2)C1c1cccs1` (stereo not drawn), the EC50 is above 46.8 µM in series [1]; 271 nM in [2]; above 20.1 µM in series [3]; 232 nM in series [4]; 161 nM in series [5]; above 46.8 µM in [6]. Moreover, the half-maximal effective concentration (EC50) in series [7] was 58.4 nM; in series [8], 351 nM; in series [9] it was 296 nM; in [10] it was above 46.8 µM; in series [11], 196 nM; in series [12], above 25.7 µM. Moreover, the EC50 in series [13] was 366 nM; in series [14], above 46.8 µM; in series [15], 3.18 µM; in series [16] it was 80.9 nM.

On to `CCOC(=O)C1(Cc2cccc(C(F)(F)F)c2)CCN(Cc2ccccc2O)CC1`, for which the EC50 in series [1] was above 41.3 µM; in [2] it was 1330 nM; in series [3] it was above 17.7 µM; in [4], 368 nM; in series [5] it was 345 nM; in series [6], above 41.3 µM. For the same compound, the EC50 in series [7] was 389 nM; in series [8], 858 nM; in [9], 486 nM; in [10], above 41.3 µM; in [11], 726 nM; in [12], above 22.6 µM. The concentration giving a half-maximal response (EC50) is 743 nM in [13], above 41.3 µM in series [14], 11.7 µM in [15] and 57.6 nM in series [16].

Regarding `CC(C)NCC(O)Cn1c2ccc(Cl)cc2c2cc(Cl)ccc21` (stereo not drawn), the concentration for a half-maximal effect (EC50) in [1] was 17.7 µM; in series [2], 1800 nM; in series [3] it was above 17.8 µM; in series [4], 477 nM; in series [5], 238 nM; in series [6], above 41.6 µM. The EC50 is 270 nM in series [7]; 656 nM in series [8]; 4840 nM in [9]; 7.62 µM in series [10]; 122 nM in series [11]; above 22.8 µM in [12]. In addition, the EC50 in series [13] amounted to 626 nM; in series [14], 20.9 µM; in series [15], 0.861 µM; in [16], 140 nM.

Regarding `Cc1cc(Nc2ccc(Br)c(C)c2)n2nc(C)nc2n1`, the EC50 in [1] is above 37.8 µM; in series [2], 214 nM; in series [3], above 16.2 µM; in series [4], 298 nM; in series [5], 204 nM; in series [6], above 37.8 µM. The concentration for a half-maximal effect (EC50) is 167 nM in series [7]; above 9710 nM in series [8]; 296 nM in [9]; above 37.8 µM in [10]; 120 nM in series [11]; above 20.7 µM in series [12]. The EC50 is above 9710 nM in series [13], above 37.8 µM in series [14], above 36.2 µM in series [15] and 161 nM in series [16].
